Data taken from ChEMBL document CHEMBL1126841, “Synthesis and structure-activity relationships of 1-acyl-4-((2-methyl-3-pyridyl)cyanomethyl)piperazines as PAF antagonists” (J Med Chem, 1993).

Legend:
[1] = molecular target: Platelet-activating factor receptor (Rattus norvegicus) (UniProt P46002); experiment: Intravenous dose required to reduce the arterial blood pressure caused by PAF by 50% in rats; assay type: functional
Method in brief: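 Male Sprague-Dawley rats (180-220 g) under pentobarbital anesthesia (50 mg/kg ip); carotid blood pressure recorded. Compound in saline given iv (femoral vein) 3 min before PAF 0.5 µg/kg iv; controls got vehicle. % inhibition of hypotension vs controls. ID50 from linear regression of one curve, ≥4 doses, each the mean of ≥2 independent experiments.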

[2] = molecular target: Platelet-activating factor receptor (Mus musculus) (UniProt Q62035); experiment: Dose required to inhibit PAF-induced mortality by 50% in mice; assay type: functional; details: Mus sp.
Sequence of Platelet-activating factor receptor (Mus musculus) (Q62035 whole entry): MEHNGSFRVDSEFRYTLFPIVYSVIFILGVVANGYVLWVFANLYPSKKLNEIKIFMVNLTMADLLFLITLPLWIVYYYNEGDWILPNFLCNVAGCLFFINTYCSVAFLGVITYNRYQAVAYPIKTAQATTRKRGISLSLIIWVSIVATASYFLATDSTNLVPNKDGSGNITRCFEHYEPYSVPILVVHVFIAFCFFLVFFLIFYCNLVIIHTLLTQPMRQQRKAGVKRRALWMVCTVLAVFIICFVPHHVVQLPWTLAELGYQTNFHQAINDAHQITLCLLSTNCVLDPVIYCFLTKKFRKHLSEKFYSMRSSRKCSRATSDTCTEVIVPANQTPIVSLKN
Method in brief: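 Male Swiss mice (22-26 g), groups of 10; test compound given po (20 mL/kg), controls 1% Tween 80. 60 min later, C18-PAF 100 µg/kg plus propanolol 1 mg/kg injected into a lateral tail vein. Mortality scored 2 h after PAF; % inhibition vs controls. ID50 from linear regression of one curve, ≥4 points. Initial dose 3 mg/kg; further doses only if >50% inhibition.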

[3] = organism: Oryctolagus cuniculus; experiment: In vitro inhibition of PAF-induced platelet aggregation in male rabbits; assay type: functional
Method in brief: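 Platelet-rich plasma from blood spun 250 g, 10 min, 4 °C, diluted with platelet-poor plasma (3000 g, 10 min) to 3.5 × 10^5 platelets/mm3. Aggregation induced with C18-PAF 1.5 × 10^-8 M and read on a dual-channel aggregometer. IC50 as 50% inhibition of maximal aggregation, by linear regression of one curve, ≥4 points, each the mean of 1-3 independent experiments.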

[4] = Inhibition of PAF-induced platelet aggregation
[5] = organism: Oryctolagus cuniculus; experiment: In vitro inhibition of PAF-induced platelet aggregation in male rabbits
[6] = tested on: Mus musculus; experiment: Tested for dose required to inhibit endotoxin-induced mortality by 50 % when administered intravenously in endotoxin-induced mortality (EIM) mice; assay type: functional; details: iv, read-out: ID50 (the source's name)
Method in brief: (§1)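 Groups of 10 male Swiss mice (22-26 g) were dosed iv (saline vehicle) 5 min or po (1% Tween 80 vehicle) 30 min before tail-vein injection of E. coli 0111:B4 endotoxin, 20 mg/kg. Mortality was scored at 7 days versus vehicle controls. ID50 was obtained by linear regression of a single curve of at least four points.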

[7] = tested on: Mus musculus; experiment: Tested for dose required to inhibit antigen-induced mortality by 50 % when administered intravenously in active anaphylactic shock (AAS) mice; assay type: functional; details: iv, read-out: ID50 (the source's name)
Method in brief: (§2)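 Male Swiss mice (30 g, groups of 10) were sensitized by ip injection of 1 mL saline containing 1 mg bovine serum albumin, then challenged with BSA. Compound was given iv 5 min or po 30 min before challenge. Survival was recorded 60 min after BSA. ID50 (dose inhibiting mortality by 50%) was obtained by linear regression of a single curve of at least four points.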

[8] = tested on: Mus musculus; experiment: Tested for dose required to inhibit antigen-induced mortality by 50 % when administered perorally in active anaphylactic shock (AAS) mice; assay type: functional; details: po, read-out: ID50 (the source's name); method in brief: as §2
[9] = tested on: Mus musculus; experiment: Tested for dose required to inhibit endotoxin-induced mortality by 50 % when administered perorally in endotoxin-induced mortality (EIM) mice; assay type: functional; details: po, read-out: ID50 (the source's name); method in brief: as §1
[10] = tested on: Rattus norvegicus; experiment: Tested for dose required to inhibit endotoxin-induced mortality by 50 % when administered intravenously in endotoxin-induced mortality (EIM) rats; assay type: functional; details: iv, read-out: ID50 (the source's name)
Method in brief: as §1, with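 “Sprague-Dawley rats (150-175” for “Swiss mice (22-26”, “0127:B8” for “0111:B4”, “5” for “20”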

[11] = tested on: Rattus norvegicus; experiment: Tested for dose required to inhibit endotoxin-induced mortality by 50 % when administered perorally in endotoxin-induced mortality (EIM) rats; assay type: functional; details: po, read-out: ID50 (the source's name)
Method in brief: as §1, with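 “Sprague-Dawley rats (150-175” for “Swiss mice (22-26”, “0127:B8” for “0111:B4”, “5” for “20”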

[12] = tested on: Mus musculus; experiment: Tested for dose required to inhibit antigen-induced mortality by 50 % when administered intravenously in active anaphylactic shock (AAS) mice.; assay type: functional; details: iv, read-out: ID50 (the source's name); method in brief: as §2
[13] = tested on: Rattus norvegicus; experiment: Tested for dose required to inhibit endotoxin-induced mortality by 50 % when administered perorally in endotoxin-induced mortality (EIM) in rats; assay type: functional; details: po, read-out: ID50 (the source's name)
Method in brief: as §1, with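 “Sprague-Dawley rats (150-175” for “Swiss mice (22-26”, “0127:B8” for “0111:B4”, “5” for “20”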

[14] = tested on: Mus musculus; experiment: Tested for dose required to inhibit antigen-induced mortality by 50 % when administered perorally in active anaphylactic shock (AAS) mice.; assay type: functional; details: po, read-out: ID50 (the source's name); method in brief: as §2
[15] = tested on: Rattus norvegicus; experiment: Tested for dose required to inhibit endotoxin-induced mortality by 50 % when administered intravenously in endotoxin-induced mortality (EIM) in rats; assay type: functional; details: iv, read-out: ID50 (the source's name)
Method in brief: as §1, with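 “Sprague-Dawley rats (150-175” for “Swiss mice (22-26”, “0127:B8” for “0111:B4”, “5” for “20”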

Sequence of Platelet-activating factor receptor (Rattus norvegicus) (P46002 whole entry): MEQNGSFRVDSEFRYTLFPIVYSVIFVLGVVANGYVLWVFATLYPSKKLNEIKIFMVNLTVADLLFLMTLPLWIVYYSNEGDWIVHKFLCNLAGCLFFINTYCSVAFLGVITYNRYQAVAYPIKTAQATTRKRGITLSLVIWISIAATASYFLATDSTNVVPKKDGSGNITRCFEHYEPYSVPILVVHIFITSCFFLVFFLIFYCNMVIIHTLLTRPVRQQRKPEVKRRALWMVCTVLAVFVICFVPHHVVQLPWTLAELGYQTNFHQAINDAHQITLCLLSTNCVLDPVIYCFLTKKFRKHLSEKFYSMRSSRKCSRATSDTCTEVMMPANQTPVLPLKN

Cc1ncccc1C(C#N)N1CCN(C(=O)CC(c2ccccc2)N2C(=O)CCC2=O)CC1 (stereo not drawn)
ID50 [1]: 0.042 mg/kg
ID50 [2]: 0.71 mg/kg
IC50 [3]: 69 nM

N#CC(c1cccnc1)N1CCN(C(=O)CC(c2ccccc2)c2ccccc2)CC1 (stereo not drawn)
IC50 [4]: 20 nM

N#CC(c1cccnc1)N1CCN(C(=O)C=C(c2ccccc2)c2ccccc2)CC1 (stereo not drawn)
IC50 [5]: 10 nM

N#CC(c1cccnc1)N1CCN(C(=O)CC(O)(c2ccccc2)c2ccccc2)CC1 (stereo not drawn)
IC50 [5]: 21 nM

COC(=O)NC(CC(=O)N1CCN(C(C#N)c2cccnc2C)CC1)c1ccccc1 (stereo not drawn)
ID50 [1]: 0.015 mg/kg
ED50 [6]: 1.7 mg/kg
ED50 [7]: 0.19 mg/kg
ED50 [8]: 2.7 mg/kg
ED50 [9]: 7.5 mg/kg
ID50 [2]: 0.044 mg/kg
ED50 [10]: 0.11 mg/kg
ED50 [11]: 1 mg/kg

N#CC(c1cccnc1)N1CCN(C(=O)CNC(c2ccccc2)c2ccccc2)CC1 (stereo not drawn)
IC50 [4]: 9.1 nM
ID50 [1]: 0.023 mg/kg
ID50 [2]: 5.9 mg/kg

Cc1nnc2n1-c1sc(CCC(=O)N3CCOCC3)cc1C(c1ccccc1Cl)=NC2 [APAFANT]
ED50 [6]: 1.7 mg/kg
ED50 [7]: 1.7 mg/kg
ED50 [8]: 0.8 mg/kg
ED50 [9]: 13.2 mg/kg
ED50 [10]: 0.47 mg/kg
ED50 [11]: 1.4 mg/kg

N#CC(c1cccnc1)N1CCN(C(=O)CCNC(c2ccccc2)c2ccccc2)CC1 (stereo not drawn)
IC50 [4]: 53 nM

Cc1ncccc1C(C#N)N1CCN(C(=O)CNC(c2ccccc2)c2ccccc2)CC1 (stereo not drawn)
ID50 [1]: 0.021 mg/kg
ED50 [12]: 0.51 mg/kg
ED50 [6]: 1.4 mg/kg
ED50 [13]: 1.4 mg/kg
ED50 [9]: 9 mg/kg
ED50 [14]: 2.7 mg/kg
ED50 [15]: 0.28 mg/kg
ID50 [2]: 0.3 mg/kg

Cc1ncccc1C(C#N)N1CCN(C(=O)CC(c2ccccc2)N(Cc2ccccc2)Cc2ccccc2)CC1 (stereo not drawn)
ID50 [1]: 0.068 mg/kg
ID50 [2]: > 3 mg/kg

Cc1ncccc1C(C#N)N1CCN(C(=O)CC(O)(c2ccccc2)C(F)(F)F)CC1 (stereo not drawn)
ID50 [1]: 0.013 mg/kg
ID50 [2]: 0.44 mg/kg

Cc1ncccc1C(C#N)N1CCN(C(=O)CC(Nc2ccccc2)c2ccccc2)CC1 (stereo not drawn)
ID50 [1]: 0.042 mg/kg
ID50 [2]: 0.27 mg/kg

CCOC(=O)NC(CC(=O)N1CCN(C(C#N)c2cccnc2C)CC1)c1ccccc1 (stereo not drawn)
ID50 [1]: 0.025 mg/kg
ID50 [2]: 0.23 mg/kg

CNC(=O)C(CC(=O)N1CCN(C(C#N)c2cccnc2C)CC1)c1ccccc1 (stereo not drawn)
ID50 [1]: 0.05 mg/kg
ID50 [2]: 0.78 mg/kg

Cc1ncccc1C(C#N)N1CCN(C(=O)CC(c2ccccc2)N2CCCS2(=O)=O)CC1 (stereo not drawn)
ID50 [1]: 0.048 mg/kg
ID50 [2]: > 3 mg/kg

Cc1ncccc1C(C#N)N1CCN(C(=O)CC(NC(=O)N2CCCC2)c2ccccc2)CC1 (stereo not drawn)
ID50 [1]: 0.055 mg/kg
ID50 [2]: 0.97 mg/kg

CCc1ncccc1C(C#N)N1CCN(C(=O)CNC(c2ccccc2)c2ccccc2)CC1 (stereo not drawn)
ID50 [1]: 0.063 mg/kg
ID50 [2]: 0.7 mg/kg
